Measured values taken from ChEMBL document CHEMBL5653631, “A Potent and Selective ULK1 Inhibitor Suppresses Autophagy and Sensitizes Cancer Cells to Nutrient Stress” (iScience, 2018).
Values belong to the compound of their own block, whether it stands above or below them.

Key:
[1] = target: Calcium/calmodulin-dependent protein kinase kinase 1 (Homo sapiens) (UniProt Q8N5S9); assay: Inhibition of human recombinant CaMKK1 at 500 nM related to control ULK1
[2] = target: Serine/threonine-protein kinase 26 (Homo sapiens) (UniProt Q9P289); assay: Inhibition of human recombinant MST4 at 500 nM in presence of ATP by radiometric assay relative to control
[3] = target: Bone morphogenetic protein receptor type-1B (Homo sapiens) (UniProt O00238); assay: Inhibition of human recombinant BMPR1B at 500 nM in presence of ATP by radiometric assay relative to control
Summary of the method: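 Part of a radiometric in vitro activity panel of 327 recombinant human kinases. Each kinase was tested in duplicate at one inhibitor concentration. Activity remaining was expressed as a percentage of the vehicle control, and percent inhibition was taken as 100 minus that value.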

[4] = target: T1, Serine/threonine-protein kinase ICK (Homo sapiens) (UniProt Q9UPZ9); assay: Inhibition of human recombinant ICK at 500 nM in presence of ATP by radiometric assay relative to control
T1 sequence (whole entry): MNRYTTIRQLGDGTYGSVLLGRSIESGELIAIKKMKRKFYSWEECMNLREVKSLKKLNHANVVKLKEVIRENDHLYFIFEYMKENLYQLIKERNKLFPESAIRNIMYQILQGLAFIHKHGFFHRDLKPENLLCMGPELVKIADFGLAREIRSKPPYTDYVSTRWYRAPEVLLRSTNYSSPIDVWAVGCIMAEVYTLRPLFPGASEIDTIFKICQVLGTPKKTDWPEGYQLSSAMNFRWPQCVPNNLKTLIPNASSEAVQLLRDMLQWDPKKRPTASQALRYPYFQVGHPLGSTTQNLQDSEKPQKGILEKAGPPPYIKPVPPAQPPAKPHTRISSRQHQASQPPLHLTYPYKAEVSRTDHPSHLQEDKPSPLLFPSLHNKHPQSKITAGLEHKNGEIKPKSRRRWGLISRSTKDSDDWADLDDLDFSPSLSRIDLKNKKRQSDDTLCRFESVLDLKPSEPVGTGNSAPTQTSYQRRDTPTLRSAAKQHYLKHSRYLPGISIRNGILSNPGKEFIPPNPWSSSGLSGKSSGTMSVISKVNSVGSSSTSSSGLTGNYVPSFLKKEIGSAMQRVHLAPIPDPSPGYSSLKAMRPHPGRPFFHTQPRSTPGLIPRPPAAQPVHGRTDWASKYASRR

[5] = target: Wee1-like protein kinase 2 (Homo sapiens) (UniProt P0C1S8); assay: Inhibition of human recombinant Wee1B at 500 nM related to control ULK1
[6] = target: High affinity nerve growth factor receptor (Homo sapiens) (UniProt P04629); assay: Inhibition of human recombinant TRKA at 40 nM related to control ULK1
[7] = target: Serine/threonine-protein kinase 10 (Homo sapiens) (UniProt O94804); assay: Inhibition of human recombinant LOK at 40 nM in presence of ATP by radiometric assay relative to control
[8] = target: RAC-gamma serine/threonine-protein kinase (Homo sapiens) (UniProt Q9Y243); assay: Inhibition of human recombinant AKT3 at 40 nM in presence of ATP by radiometric assay relative to control
Summary of the method: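 Panel of 327 recombinant human kinases in radiometric activity assays, each screened in duplicate at a single inhibitor concentration; percent activity remaining relative to vehicle control, percent inhibition taken as 100 minus activity remaining.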

[9] = target: Mitogen-activated protein kinase 8 (Homo sapiens) (UniProt P45983); assay: Inhibition of human recombinant JNK1 at 40 nM related to control ULK1
[10] = target: Serine/threonine-protein kinase Nek4 (Homo sapiens) (UniProt P51957); assay: Inhibition of human recombinant NEK4 at 15 nM related to control ULK1
[11] = target: T2, Serine/threonine-protein kinase 17A (Homo sapiens) (UniProt Q9UEE5); assay: Inhibition of human recombinant DRAK1 at 15 nM related to control ULK1
T2 sequence (whole entry): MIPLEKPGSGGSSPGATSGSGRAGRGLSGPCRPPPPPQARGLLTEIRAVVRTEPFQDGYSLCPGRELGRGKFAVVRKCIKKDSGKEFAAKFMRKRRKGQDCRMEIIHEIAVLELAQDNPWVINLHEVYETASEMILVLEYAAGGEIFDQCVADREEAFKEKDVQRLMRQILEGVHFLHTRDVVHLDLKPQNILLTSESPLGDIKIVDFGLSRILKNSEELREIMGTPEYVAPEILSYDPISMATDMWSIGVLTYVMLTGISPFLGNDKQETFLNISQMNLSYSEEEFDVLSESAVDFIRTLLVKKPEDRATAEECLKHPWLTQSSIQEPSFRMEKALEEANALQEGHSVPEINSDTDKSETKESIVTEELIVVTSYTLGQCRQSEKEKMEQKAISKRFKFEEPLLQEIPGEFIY

[12] = target: Wee1-like protein kinase (Homo sapiens) (UniProt P30291); assay: Inhibition of human recombinant Wee1 at 15 nM related to control ULK1
[13] = target: Homeodomain-interacting protein kinase 3 (Homo sapiens) (UniProt Q9H422); assay: Inhibition of human recombinant HIPK3 at 15 nM related to control ULK1
[14] = target: T3, Serine/threonine-protein kinase BRSK1 (Homo sapiens) (UniProt Q8TDC3); assay: Inhibition of human recombinant BRSK1 at 15 nM related to control ULK1
T3 sequence (whole entry): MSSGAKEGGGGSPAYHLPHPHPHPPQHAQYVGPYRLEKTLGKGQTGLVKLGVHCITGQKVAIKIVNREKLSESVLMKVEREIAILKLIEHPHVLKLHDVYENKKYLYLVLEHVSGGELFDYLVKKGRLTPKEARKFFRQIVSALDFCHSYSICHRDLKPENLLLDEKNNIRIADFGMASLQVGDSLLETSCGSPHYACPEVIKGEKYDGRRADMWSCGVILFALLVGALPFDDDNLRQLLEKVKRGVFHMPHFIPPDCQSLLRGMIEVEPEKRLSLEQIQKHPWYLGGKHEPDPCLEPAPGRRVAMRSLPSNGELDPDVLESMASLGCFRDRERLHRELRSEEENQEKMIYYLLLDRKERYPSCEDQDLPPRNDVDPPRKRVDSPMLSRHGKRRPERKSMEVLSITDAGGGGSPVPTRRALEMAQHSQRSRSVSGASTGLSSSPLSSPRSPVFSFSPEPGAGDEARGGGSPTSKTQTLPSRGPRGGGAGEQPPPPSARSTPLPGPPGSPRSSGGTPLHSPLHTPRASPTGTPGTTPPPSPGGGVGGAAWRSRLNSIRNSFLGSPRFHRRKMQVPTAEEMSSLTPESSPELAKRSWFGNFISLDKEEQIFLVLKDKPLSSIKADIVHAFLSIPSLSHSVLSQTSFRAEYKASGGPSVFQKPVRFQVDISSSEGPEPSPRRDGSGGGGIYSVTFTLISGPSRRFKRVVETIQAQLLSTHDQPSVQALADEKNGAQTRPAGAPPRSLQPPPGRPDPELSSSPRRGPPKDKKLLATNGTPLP

Chain of Serine/threonine-protein kinase 26 (Homo sapiens) (Q9P289 2-416 limits assumed): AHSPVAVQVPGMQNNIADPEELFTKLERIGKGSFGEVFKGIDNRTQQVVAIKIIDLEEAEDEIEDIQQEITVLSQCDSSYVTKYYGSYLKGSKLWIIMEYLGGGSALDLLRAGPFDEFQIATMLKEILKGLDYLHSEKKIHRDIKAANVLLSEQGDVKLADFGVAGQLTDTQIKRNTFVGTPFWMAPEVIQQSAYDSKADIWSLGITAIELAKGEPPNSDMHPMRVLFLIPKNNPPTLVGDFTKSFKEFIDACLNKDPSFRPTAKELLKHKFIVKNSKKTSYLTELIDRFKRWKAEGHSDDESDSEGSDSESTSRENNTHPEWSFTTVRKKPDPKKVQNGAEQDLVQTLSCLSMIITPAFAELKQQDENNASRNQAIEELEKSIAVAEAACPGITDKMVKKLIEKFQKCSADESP
Chain of Calcium/calmodulin-dependent protein kinase kinase 1 (Homo sapiens) (Q8N5S9 whole entry, looked up): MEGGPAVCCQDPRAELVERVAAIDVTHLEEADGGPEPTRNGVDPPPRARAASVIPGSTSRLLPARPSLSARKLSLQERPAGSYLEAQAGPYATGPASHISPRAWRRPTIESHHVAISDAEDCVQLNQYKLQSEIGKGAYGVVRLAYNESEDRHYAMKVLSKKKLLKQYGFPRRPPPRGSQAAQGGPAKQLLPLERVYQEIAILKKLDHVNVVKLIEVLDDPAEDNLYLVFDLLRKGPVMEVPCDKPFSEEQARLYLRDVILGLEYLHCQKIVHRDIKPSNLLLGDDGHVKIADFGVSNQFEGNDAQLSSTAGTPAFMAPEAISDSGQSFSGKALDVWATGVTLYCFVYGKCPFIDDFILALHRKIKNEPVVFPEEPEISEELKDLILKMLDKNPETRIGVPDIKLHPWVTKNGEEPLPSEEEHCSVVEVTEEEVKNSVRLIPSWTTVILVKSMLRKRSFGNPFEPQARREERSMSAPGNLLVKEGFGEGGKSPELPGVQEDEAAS
Chain of Bone morphogenetic protein receptor type-1B (Homo sapiens) (O00238 whole entry): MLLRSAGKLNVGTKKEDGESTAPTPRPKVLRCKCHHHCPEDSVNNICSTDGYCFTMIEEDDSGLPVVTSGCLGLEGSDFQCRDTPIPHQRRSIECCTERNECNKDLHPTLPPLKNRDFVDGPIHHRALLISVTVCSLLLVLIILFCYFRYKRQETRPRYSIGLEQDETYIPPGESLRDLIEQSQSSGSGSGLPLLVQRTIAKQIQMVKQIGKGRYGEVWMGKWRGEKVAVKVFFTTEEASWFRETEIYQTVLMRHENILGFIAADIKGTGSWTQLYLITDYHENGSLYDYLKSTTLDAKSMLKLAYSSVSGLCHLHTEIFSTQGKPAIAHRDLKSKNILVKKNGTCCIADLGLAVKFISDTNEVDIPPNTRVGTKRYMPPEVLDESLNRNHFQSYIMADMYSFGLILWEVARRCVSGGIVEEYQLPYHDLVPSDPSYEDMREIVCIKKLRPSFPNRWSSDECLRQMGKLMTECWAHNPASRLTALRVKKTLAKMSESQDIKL
Chain of Homeodomain-interacting protein kinase 3 (Homo sapiens) (Q9H422 whole entry, looked up): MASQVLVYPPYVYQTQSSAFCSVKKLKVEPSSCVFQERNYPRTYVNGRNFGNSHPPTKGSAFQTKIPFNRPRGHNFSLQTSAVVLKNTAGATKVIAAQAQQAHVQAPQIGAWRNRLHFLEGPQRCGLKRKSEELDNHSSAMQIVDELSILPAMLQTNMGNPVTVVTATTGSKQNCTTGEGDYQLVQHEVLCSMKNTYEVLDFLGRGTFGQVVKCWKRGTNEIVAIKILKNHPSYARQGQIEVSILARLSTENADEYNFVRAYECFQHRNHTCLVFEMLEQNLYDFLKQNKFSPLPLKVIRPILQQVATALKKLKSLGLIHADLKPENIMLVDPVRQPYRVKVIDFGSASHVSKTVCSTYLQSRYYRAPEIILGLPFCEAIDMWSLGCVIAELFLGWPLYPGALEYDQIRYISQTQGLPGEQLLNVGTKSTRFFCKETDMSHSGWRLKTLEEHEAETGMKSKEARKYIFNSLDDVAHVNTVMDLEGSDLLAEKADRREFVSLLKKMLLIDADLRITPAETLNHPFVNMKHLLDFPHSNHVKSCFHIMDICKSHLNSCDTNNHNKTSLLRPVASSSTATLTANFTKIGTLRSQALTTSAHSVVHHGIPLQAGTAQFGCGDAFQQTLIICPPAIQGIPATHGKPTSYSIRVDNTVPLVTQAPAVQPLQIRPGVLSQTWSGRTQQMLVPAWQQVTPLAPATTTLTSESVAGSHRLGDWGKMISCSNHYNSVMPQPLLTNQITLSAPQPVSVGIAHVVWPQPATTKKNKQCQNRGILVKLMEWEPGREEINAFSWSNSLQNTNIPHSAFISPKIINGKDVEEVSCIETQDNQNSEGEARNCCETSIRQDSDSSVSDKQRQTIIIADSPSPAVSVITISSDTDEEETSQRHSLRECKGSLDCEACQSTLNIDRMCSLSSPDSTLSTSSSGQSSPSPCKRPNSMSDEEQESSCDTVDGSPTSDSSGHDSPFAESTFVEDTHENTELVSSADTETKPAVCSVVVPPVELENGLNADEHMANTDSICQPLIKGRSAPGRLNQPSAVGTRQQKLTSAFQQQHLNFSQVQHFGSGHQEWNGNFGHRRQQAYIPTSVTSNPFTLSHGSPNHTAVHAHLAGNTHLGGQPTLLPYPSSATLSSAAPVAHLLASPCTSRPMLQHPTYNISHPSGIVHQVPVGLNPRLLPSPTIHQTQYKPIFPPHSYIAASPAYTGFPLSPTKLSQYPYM
Chain of RAC-gamma serine/threonine-protein kinase (Homo sapiens) (Q9Y243 whole entry): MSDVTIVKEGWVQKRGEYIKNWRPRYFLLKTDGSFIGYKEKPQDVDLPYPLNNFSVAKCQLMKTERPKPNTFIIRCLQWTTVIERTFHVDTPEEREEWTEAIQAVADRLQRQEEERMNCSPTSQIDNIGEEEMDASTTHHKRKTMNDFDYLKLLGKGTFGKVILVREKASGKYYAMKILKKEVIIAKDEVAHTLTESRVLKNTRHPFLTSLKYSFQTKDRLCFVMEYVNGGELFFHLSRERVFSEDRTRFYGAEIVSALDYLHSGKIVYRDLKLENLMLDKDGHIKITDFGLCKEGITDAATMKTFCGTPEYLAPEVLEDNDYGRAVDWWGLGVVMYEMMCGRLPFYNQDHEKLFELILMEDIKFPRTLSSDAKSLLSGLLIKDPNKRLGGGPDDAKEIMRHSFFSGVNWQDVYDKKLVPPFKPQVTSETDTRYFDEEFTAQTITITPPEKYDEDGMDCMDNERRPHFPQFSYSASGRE
Chain of High affinity nerve growth factor receptor (Homo sapiens) (P04629 33-796 limits assumed): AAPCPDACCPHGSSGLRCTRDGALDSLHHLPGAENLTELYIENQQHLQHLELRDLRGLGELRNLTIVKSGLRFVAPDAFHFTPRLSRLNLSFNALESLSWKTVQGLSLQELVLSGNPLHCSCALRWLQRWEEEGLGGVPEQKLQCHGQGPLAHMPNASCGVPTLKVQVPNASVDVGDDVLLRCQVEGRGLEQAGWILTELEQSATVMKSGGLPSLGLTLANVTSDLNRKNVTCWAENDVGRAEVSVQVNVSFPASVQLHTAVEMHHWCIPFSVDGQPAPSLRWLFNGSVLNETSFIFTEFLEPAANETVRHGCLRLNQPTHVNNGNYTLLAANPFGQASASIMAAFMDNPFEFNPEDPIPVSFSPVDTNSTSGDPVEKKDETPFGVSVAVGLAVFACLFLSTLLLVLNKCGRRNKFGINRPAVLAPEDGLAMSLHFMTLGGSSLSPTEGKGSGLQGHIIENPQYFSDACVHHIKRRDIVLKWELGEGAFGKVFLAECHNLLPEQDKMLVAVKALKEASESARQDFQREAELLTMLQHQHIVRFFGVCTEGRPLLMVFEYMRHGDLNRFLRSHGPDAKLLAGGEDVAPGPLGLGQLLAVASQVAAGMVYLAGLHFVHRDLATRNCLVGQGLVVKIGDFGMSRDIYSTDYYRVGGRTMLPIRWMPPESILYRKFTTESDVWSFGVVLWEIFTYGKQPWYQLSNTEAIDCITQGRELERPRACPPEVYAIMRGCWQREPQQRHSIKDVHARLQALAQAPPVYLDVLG
Chain of Serine/threonine-protein kinase Nek4 (Homo sapiens) (P51957 whole entry, looked up): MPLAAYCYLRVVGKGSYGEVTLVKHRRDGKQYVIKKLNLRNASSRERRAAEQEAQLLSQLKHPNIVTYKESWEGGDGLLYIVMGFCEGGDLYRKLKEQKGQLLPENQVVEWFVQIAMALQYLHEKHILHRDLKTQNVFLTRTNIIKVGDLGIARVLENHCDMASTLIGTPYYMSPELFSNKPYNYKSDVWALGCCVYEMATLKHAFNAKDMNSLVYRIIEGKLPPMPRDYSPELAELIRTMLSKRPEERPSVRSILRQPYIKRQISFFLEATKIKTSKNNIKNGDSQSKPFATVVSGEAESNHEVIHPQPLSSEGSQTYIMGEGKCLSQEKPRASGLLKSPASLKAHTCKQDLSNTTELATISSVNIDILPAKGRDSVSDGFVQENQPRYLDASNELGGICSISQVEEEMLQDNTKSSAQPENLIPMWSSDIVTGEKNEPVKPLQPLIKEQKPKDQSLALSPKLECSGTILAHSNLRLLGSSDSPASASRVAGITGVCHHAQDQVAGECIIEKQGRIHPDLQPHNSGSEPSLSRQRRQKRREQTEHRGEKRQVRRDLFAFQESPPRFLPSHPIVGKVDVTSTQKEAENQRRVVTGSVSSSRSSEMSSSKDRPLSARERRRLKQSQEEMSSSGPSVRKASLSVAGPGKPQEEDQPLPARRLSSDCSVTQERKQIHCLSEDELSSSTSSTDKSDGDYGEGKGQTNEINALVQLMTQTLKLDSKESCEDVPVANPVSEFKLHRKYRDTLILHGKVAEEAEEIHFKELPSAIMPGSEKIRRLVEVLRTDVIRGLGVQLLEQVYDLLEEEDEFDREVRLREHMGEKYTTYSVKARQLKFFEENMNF

fold change (FC) [1]: 0.11 | inhibition [2]: 0% | inhibition [3]: 0% | inhibition [4]: 3% | fold change (FC) [5]: 0.03
Compound: CNC(=O)c1ccccc1Oc1nc(Nc2cc(OC)c(OC)c(OC)c2)ncc1Br

fold change (FC) [6]: 0 | inhibition [7]: 0% | inhibition [8]: 2% | fold change (FC) [9]: 0
Compound: O=C(N[C@@H](C1CC1)C(F)(F)F)c1cc(-c2cnn3cc(-c4ccc(F)cc4)cnc23)cs1

fold change (FC) [10]: 0.07 | fold change (FC) [11]: 0.81 | fold change (FC) [12]: 0.17 | fold change (FC) [13]: 0 | fold change (FC) [14]: 0.15
Compound: CC(C)[C@H](NC(=O)c1cc(-c2cnn3cc(-c4ccc(OCCN5CCCCC5)cc4)cnc23)cs1)C(F)(F)F
